The values below come from PubChem BioAssay.

The source made the active and inactive calls.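 How the source made its calls, unless noted: active means viability at or below 30% in both replicate assays; inconclusive means viability at or below 30% in just one of the two assays; inactive means the rest.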

Assay [1] can be described thus: Her2 expression decrease, cell viability multiplex – SKBR3 breast tumor cells, AlphaScreen, ATP viability, primary screen (AID 461;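 active means Her2 level under about 52% in both replicate screens, with viability over 70% of control, limit read from the data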;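 on Her2 level: lower value means less Her2 protein in the cells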;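 on viability: percent of carrier control wells set as 100% viability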). The note with it: SKBR3 Her2 protein level, 18-24 h, measured here: SKBR3 viability, ATP luminescence, at 10 µM.
Assay [2] addresses Receptor tyrosine-protein kinase erbB-2 (Homo sapiens) (UniProt P04626). Described as above. Conditions: 18-24 h, at 10 µM, stronger effect = lower value.
A short description of assay [3]: reduced viability of SK-BR-3 breast cancer cells – cell-based, 24 h, human, pilot screen (AID 572;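 active means viability at or below 10% of carrier control in both of two separate runs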;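 further: compound exposure lasted between 18 and 24 h rather than exactly 24 h; 100% = carrier-treated control wells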). The note with it: SK-BR-3 viability, CellTiter-Glo luminescence, at 10 µM, stronger effect = lower value.
Assay [4] is described as follows: HUVEC growth inhibition – cell-based, human, primary screen (AID 575).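 Further: 100% = median of untreated cell wells with 0.1% DMSO on each plate.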 The note with it: HUVEC proliferation, CellTiter-Glo luminescence, 72 h; at 10 µM; stronger effect = lower value. In a few lines:
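Assay system: primary human umbilical vein endothelial cells / Buffer or medium: endothelial basal medium with 2% FBS plus growth supplements / Compound dosing: one dose, 10 µM final, 0.1% DMSO / Timing: 72 h treatment at 37 °C / Signal: CTG luminescence / Benchmarks: 32 DMSO-only cell-control wells (high), 32 MePR drug-control wells (low) per plate / Plate: collagen-coated 384-well format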
(In general: ATP-based viability assays read luminescence as a measure of living cells.)

Assay [5] is described as follows: H69AR cell proliferation blockers – human, duplicate replicates, primary screen (AID 580;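 active means viability at or under a set limit in both replicates, limit being median viability minus 3 SD, cut at about 48% in these data, passing the limit was not always enough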;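 further: 100% = mean luminescence of untreated wells and 0% = no signal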). Conditions: H69AR lung tumor cells viability, ATP luminescence, 72 h; at 10 µM; stronger effect = lower value.
Assay [6] can be described thus: MRP1 drug-resistance reversers in H69AR cells – cell-based, doxorubicin co-treatment, pilot screen (AID 601;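 active means viability loss from added drug above about 55%, and viability with drug at most 40%, in both replicates, limit read from the data, passing the limit was not always enough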). The note with it: CellTiter-Glo, 72 h, at 10 µM; for differential viability (reversal): stronger effect = higher value.
A short description of assay [7]: yeast transport mutant growth inhibition pilot in 384-well plates, post-Golgi transport modulator project (AID 636; in the data active means inhibition above about 31%). The note with it: absorbance 615 nm, about 18 h, stronger effect = higher value.
A short description of assay [8]: growth suppression of yeast trafficking mutant, preliminary HTS, modulators of trafficking downstream of Golgi apparatus project, 1536-format plate, OD 615 nm (AID 637; in the data active means inhibition above about 30%). The note with it: yeast transport mutant growth, absorbance 615 nm, 18 h; stronger effect = higher value.
Where [9] appears, read: H69AR cells + 2 uM doxorubicin, measured here: viability with 2 uM doxorubicin, stronger effect = lower value.
Where [10] appears, read: H69AR cells, compound alone cytotoxicity.

Chain of Receptor tyrosine-protein kinase erbB-2 (Homo sapiens) (P04626 whole entry, looked up): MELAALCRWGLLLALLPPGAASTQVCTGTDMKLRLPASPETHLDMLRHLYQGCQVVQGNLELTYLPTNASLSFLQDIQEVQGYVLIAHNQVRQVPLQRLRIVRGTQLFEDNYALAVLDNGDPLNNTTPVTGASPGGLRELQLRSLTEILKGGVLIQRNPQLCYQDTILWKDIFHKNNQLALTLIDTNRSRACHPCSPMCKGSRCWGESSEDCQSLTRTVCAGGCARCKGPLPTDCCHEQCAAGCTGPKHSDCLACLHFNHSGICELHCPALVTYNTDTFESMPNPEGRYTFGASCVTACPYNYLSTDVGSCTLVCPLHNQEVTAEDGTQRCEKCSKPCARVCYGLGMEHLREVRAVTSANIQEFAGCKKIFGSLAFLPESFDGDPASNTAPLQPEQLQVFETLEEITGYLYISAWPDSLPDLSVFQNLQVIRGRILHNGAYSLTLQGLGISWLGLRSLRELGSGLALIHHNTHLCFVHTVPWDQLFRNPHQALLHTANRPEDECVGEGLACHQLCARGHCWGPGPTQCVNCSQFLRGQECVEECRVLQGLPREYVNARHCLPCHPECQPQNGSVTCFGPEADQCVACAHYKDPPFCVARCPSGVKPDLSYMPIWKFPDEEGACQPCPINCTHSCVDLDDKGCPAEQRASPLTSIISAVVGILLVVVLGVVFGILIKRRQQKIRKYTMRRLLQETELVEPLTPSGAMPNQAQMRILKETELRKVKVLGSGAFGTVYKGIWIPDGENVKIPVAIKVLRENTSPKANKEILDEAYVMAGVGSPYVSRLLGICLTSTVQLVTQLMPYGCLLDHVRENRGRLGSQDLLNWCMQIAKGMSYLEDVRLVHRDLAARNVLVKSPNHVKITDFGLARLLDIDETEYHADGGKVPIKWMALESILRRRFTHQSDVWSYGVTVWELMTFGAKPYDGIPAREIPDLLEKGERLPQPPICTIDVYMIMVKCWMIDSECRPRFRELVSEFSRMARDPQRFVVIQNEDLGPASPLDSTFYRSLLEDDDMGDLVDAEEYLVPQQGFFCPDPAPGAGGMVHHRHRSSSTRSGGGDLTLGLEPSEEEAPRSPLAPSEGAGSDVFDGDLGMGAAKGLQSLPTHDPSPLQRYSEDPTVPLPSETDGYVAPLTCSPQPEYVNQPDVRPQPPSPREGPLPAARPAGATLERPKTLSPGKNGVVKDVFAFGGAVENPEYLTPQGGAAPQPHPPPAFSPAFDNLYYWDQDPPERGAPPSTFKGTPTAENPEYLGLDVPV

For orientation: viability means a read-out of living cells in per cent, often relative to untreated cells. Broadly, the inhibition is the relative decrease from the control value, in per cent. Regarding `Cc1ccc(CSC2=NCCN2C(=O)C2CC2)cc1`, the viability in assay [1] was 100%; in assay [3] it was 100% (inactive); in assay [4], 83.3% (inactive); in assay [5], 97% (inactive); in assay [6] (setting [9]) it was 86.3%; in assay [6] (setting [10]), 97%. Besides, the Her2 level in assay [2] is 88% (inactive). Further, the differential viability (reversal) in assay [6] (H69AR cells + 2 uM doxorubicin) was 10.7% (inactive). For the same compound, the results for the inhibition in assay [7] and in assay [8] were -8.11% (inactive) and 8.57% (inactive), respectively.

`Cc1onc(-c2ccccc2Cl)c1C(=O)Nc1cccc(-c2cn3cccnc3n2)c1`: the viability in assay [1] is 104%; in assay [3], 104% (inactive); in assay [4], 71.4% (inactive); in assay [5], 85.6% (inactive); in assay [6] (setting [9]), 84.5%; in assay [6] (setting [10]) it was 85.6%. Also, the Her2 level in assay [2] is 84% (inactive). Besides, the differential viability (reversal) in assay [6] (H69AR cells + 2 uM doxorubicin) was 1.15% (inactive). In addition, the inhibition in assay [7] was -5.39% (inactive); in assay [8] it was -1.82% (inactive).

Turning to `COCCN(C(=O)c1csnn1)C(C(=O)NC(C)(C)C)c1cccc(OC)c1` (stereo not given), the viability in assay [1] was 89.5%; in assay [3], 89.5% (inactive); in assay [4], 120% (inactive); in assay [5], 97.9% (inactive); in assay [6] (setting [9]), 96.9%; in assay [6] (setting [10]), 97.9%. Further, the Her2 level in assay [2] was 91% (inactive). Further, the differential viability (reversal) in assay [6] (H69AR cells + 2 uM doxorubicin) was 0.985% (inactive). Further, the inhibition in assay [7] is -4.4% (inactive); in assay [8], 0% (inactive).

`CNC(=O)CSc1nnc(-c2ccc(S(=O)(=O)N3CCCC3)cc2)n1-c1cccc(C)c1C`: the viability in assay [1] was 79.5%; in assay [3], 79.5% (inactive); in assay [4] it was 86.4% (inactive); in assay [5] it was 88.9% (inactive); in assay [6] (setting [9]) it was 77.2%; in assay [6] (setting [10]) it was 88.9%. In addition, in assay [2], the Her2 level was 78.5% (inactive). Also, in assay [6] (H69AR cells + 2 uM doxorubicin), the differential viability (reversal) was 11.7% (inactive). For the same compound, the figures for the inhibition in assay [7] and in assay [8] were -4.86% (inactive) and -1.15% (inactive), respectively.

For the compound `O=C1C2CC=CCC2C(=O)N1c1ccc(Cc2ccncc2)cc1` (stereo not given), the viability in assay [1] was 88%; in assay [3], 88% (inactive); in assay [4] it was 83.8% (inactive); in assay [5], 100% (inactive); in assay [6] (setting [9]) it was 97.8%; in assay [6] (setting [10]), 100%. In addition, in assay [2], the Her2 level was 96.5% (inactive). Moreover, in assay [6] (H69AR cells + 2 uM doxorubicin), the differential viability (reversal) was 2.21% (inactive). Moreover, the inhibition in assay [7] was 0.78% (inactive); in assay [8], -5.74% (inactive).

In the case of `O=C(CSc1nnnn1-c1ccc(Cl)cc1)NC(=O)Nc1ccc2c(c1)OCCO2`, the viability is 104% in assay [1]; 104% (inactive) in assay [3]; 66.9% (inactive) in assay [4]; 75.5% (inactive) in assay [5]; 74.8% in assay [6] (setting [9]); 75.5% in assay [6] (setting [10]). Also, in assay [2], the Her2 level was 101% (inactive). Further, the differential viability (reversal) in assay [6] (H69AR cells + 2 uM doxorubicin) is 0.67% (inactive). For the same compound, the figures for the inhibition in assay [7] and in assay [8] were -6% (inactive) and 3.02% (inactive), respectively.

For the compound `COc1ccc(C2C(C(=O)NCCN3CCOCC3)c3ccccc3C(=O)N2C2CCCCC2)cc1` (stereo not given), the viability in assay [1] is 88.5%; in assay [3] it was 88.5% (inactive); in assay [4], 64.3% (inactive); in assay [5] it was 81.3% (inactive); in assay [6] (setting [9]) it was 79.2%; in assay [6] (setting [10]), 81.3%. In addition, the Her2 level in assay [2] is 71% (inactive). For the same compound, the differential viability (reversal) in assay [6] (H69AR cells + 2 uM doxorubicin) is 2.12% (inactive). Further, the inhibition in assay [7] was -3.33% (inactive); in assay [8] it was 0% (inactive).

As for `C=CCOc1nc(N(C)C)nc(N(C)C)n1`, the viability was 92.5% in assay [1]; 92.5% (inactive) in assay [3]; 93.9% (inactive) in assay [4]; 98.2% (inactive) in assay [5]; 88.8% in assay [6] (setting [9]); 98.2% in assay [6] (setting [10]). The Her2 level in assay [2] is 87% (inactive). Besides, in assay [6] (H69AR cells + 2 uM doxorubicin), the differential viability (reversal) is 9.33% (inactive). In addition, the inhibition in assay [7] was -4.67% (inactive); in assay [8] it was 1.31% (inactive).

On to `O=C(c1cn(-c2ccccc2)nc1-c1cccs1)N1CCN(c2ccccn2)CC1`, for which the viability in assay [1] was 101%; in assay [3] it was 101% (inactive); in assay [4] it was 72.4% (inactive); in assay [5], 45.1% (active); in assay [6] (setting [9]), 85.1%; in assay [6] (setting [10]), 45.1%. Besides, the Her2 level in assay [2] is 79.5% (inactive). Besides, the differential viability (reversal) in assay [6] (H69AR cells + 2 uM doxorubicin) was -40% (inactive). In addition, the values for the inhibition in assay [7] and in assay [8] were -3.29% (inactive) and -2.38% (inactive), respectively.

`CC(=O)N1C(=O)N(C)C2C1N(C(C)=O)C(=O)N2C` (stereo not given): the viability is 125% in assay [1]; 125% (inactive) in assay [3]; 92.4% (inactive) in assay [4]; 93.5% (inactive) in assay [5]; 95.1% in assay [6] (setting [9]); 93.5% in assay [6] (setting [10]). Also, the Her2 level in assay [2] is 104% (inactive). Besides, the differential viability (reversal) in assay [6] (H69AR cells + 2 uM doxorubicin) was -1.64% (inactive). Also, the inhibition in assay [7] was -1.18% (inactive); in assay [8] it was -6.45% (inactive).

As to `c1ccc(CNc2ccc3c(c2)ncn3C2CCCCC2)nc1`, the viability in assay [1] is 97%; in assay [3], 97% (inactive); in assay [4] it was 96% (inactive); in assay [5] it was 96.8% (inactive); in assay [6] (setting [9]), 93.8%; in assay [6] (setting [10]), 96.8%. The Her2 level in assay [2] is 107% (inactive). In addition, the differential viability (reversal) in assay [6] (H69AR cells + 2 uM doxorubicin) is 2.95% (inactive). Also, the inhibition in assay [7] was -1.05% (inactive); in assay [8], -2.73% (inactive).

As for `NCC(O)COc1ccc2c(c1)OCO2` (stereo not given), the viability was 99% in assay [1]; 99% (inactive) in assay [3]; 104% (inactive) in assay [4]; 100% (inactive) in assay [5]; 97% in assay [6] (setting [9]); 100% in assay [6] (setting [10]). Also, the Her2 level in assay [2] was 120% (inactive). In assay [6] (H69AR cells + 2 uM doxorubicin), the differential viability (reversal) is 3.33% (inactive). The inhibition in assay [7] was 3.16% (inactive); in assay [8], 6.39% (inactive).

`CN(CCc1ccccn1)C(=O)CCNC(=O)Cn1cnc2ccccc2c1=O`: the viability is 99.5% in assay [1]; 99.5% (inactive) in assay [3]; 88.9% (inactive) in assay [4]; 96.4% (inactive) in assay [5]; 82.5% in assay [6] (setting [9]); 96.4% in assay [6] (setting [10]). For the same compound, the Her2 level in assay [2] was 97.5% (inactive). For the same compound, in assay [6] (H69AR cells + 2 uM doxorubicin), the differential viability (reversal) is 13.9% (inactive). Moreover, the inhibition was -2.86% (inactive) in assay [7] and -1.9% (inactive) in assay [8].

For `CC1/C(=N/O)C(CN(C)C)C2CC1C2(C)C` (stereo not given), the viability was 107% in assay [1]; 107% (inactive) in assay [3]; 99.3% (inactive) in assay [4]; 108% (inactive) in assay [5]; 76.3% in assay [6] (setting [9]); 108% in assay [6] (setting [10]). Also, the Her2 level in assay [2] is 84.5% (inactive). In assay [6] (H69AR cells + 2 uM doxorubicin), the differential viability (reversal) is 31.7% (inactive). Besides, the inhibition in assay [7] was -3.38% (inactive); in assay [8] it was -3.49% (inactive).

Turning to `O=C(NCCc1c[nH]c2ccccc12)c1ccc(S(=O)(=O)NCc2ccco2)cc1`, the viability is 93.5% in assay [1]; 93.5% (inactive) in assay [3]; 60.2% (inactive) in assay [4]; 65.6% (inactive) in assay [5]; 77.5% in assay [6] (setting [9]); 65.6% in assay [6] (setting [10]). Also, the Her2 level in assay [2] is 83.5% (inactive). For the same compound, the differential viability (reversal) in assay [6] (H69AR cells + 2 uM doxorubicin) is -11.9% (inactive). Also, the figures for the inhibition in assay [7] and in assay [8] were -1.82% (inactive) and -5.4% (inactive), respectively.

As for `O=C(CCn1c(=O)sc2ccccc21)Nc1nccs1`, the viability is 98.5% in assay [1]; 98.5% (inactive) in assay [3]; 115% (inactive) in assay [4]; 108% (inactive) in assay [5]; 91.5% in assay [6] (setting [9]); 108% in assay [6] (setting [10]). In addition, the Her2 level in assay [2] was 97% (inactive). For the same compound, the differential viability (reversal) in assay [6] (H69AR cells + 2 uM doxorubicin) was 16.8% (inactive). The inhibition in assay [7] is -2.6% (inactive); in assay [8], -0.95% (inactive).
